In ChEMBL document CHEMBL3120099, “Novel S1P(1) receptor agonists--part 2: from bicyclo[3.1.0]hexane-fused thiophenes to isobutyl substituted thiophenes” (J Med Chem, 2014):

What was measured:
Rattus norvegicus [1] = assay: Lymphopenic activity in Wistar rat assessed as reduction in blood lymphocyte count at 10 mg/kg, po after 24 hrs; format: functional
Method in brief: (§1)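 Normotensive male Wistar rats given 1–10 mg/kg by gavage in 5% DMSO/7.5% succinylated gelatin. Blood taken before and 3, 6 and 24 h after dosing, with later times for some compounds. Lymphocytes counted by hematology analyzer. % LC change calculated per animal relative to the predose value (=100%). Mean ± SEM.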

Rattus norvegicus [2] = assay: Lymphopenic activity in Wistar rat assessed as reduction in blood lymphocyte count at 10 mg/kg, po after 6 hrs; format: functional; set-up: scale not given: the % may be the effect or the level left; method in brief: as §1
Rattus norvegicus [3] = assay: Lymphopenic activity in Wistar rat assessed as reduction in blood lymphocyte count at 10 mg/kg, po after 3 hrs; format: functional; set-up: scale not given: the % may be the effect or the level left; method in brief: as §1
[4] = target: Sphingosine 1-phosphate receptor 3 (Homo sapiens, UniProt Q99500); assay: Agonist activity at human recombinant S1P3 receptor expressed in CHO cells assessed as membrane-bound 35S-GTPgammaS incubated 30 mins prior to substrate addition measured after 1 hr by topcount scintillation counting analysis; format: functional, cell-based
Sphingosine 1-phosphate receptor 3, sequence (Q99500 whole entry): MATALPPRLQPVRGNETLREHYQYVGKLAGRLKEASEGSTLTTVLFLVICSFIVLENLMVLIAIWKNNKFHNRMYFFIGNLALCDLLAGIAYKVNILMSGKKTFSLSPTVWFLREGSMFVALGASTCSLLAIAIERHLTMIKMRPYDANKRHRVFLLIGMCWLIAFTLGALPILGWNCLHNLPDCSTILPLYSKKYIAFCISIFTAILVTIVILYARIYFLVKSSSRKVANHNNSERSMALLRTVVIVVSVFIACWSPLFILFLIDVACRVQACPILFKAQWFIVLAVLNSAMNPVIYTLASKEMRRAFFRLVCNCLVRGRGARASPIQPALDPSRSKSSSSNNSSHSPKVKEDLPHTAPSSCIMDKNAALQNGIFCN

[5] = target: Sphingosine 1-phosphate receptor 1 (Homo sapiens, UniProt P21453); assay: Agonist activity at human recombinant S1P1 receptor expressed in CHO cells assessed as membrane-bound 35S-GTPgammaS incubated 30 mins prior to substrate addition measured after 1 hr by topcount scintillation counting analysis; format: functional, cell-based
Sphingosine 1-phosphate receptor 1, sequence (P21453 whole entry): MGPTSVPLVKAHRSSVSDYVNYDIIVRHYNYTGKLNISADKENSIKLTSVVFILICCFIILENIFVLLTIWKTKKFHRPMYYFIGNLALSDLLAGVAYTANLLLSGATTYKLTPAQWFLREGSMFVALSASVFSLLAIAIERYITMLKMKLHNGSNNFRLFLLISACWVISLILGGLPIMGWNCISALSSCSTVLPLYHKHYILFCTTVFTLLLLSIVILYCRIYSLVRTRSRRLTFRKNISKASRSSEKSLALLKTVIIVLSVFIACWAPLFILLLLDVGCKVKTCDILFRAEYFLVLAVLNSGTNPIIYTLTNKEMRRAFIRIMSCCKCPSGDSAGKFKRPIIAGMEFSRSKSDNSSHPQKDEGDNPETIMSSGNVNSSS

Homo sapiens = species on record: Homo sapiens; assay: Selectivity ratio of EC50 for human recombinant S1P3 receptor to EC50 for human recombinant S1P1 receptor
Method in brief: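 GDP was 1 μM for S1P1 and 3 μM for S1P3. Compounds (up to 10 μM) were preincubated 30 min at rt, then incubated 1 h at rt. Bound label was counted after filtration. 10 μM S1P defined maximum. EC50s are geometric means of ≥3 independent duplicate runs.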

| EC50 [4] | EC50 [5] | Ratio EC50 (Homo sapiens) | Structure (SMILES) | % change in blood lymphocyte count from predose (Rattus norvegicus [1]) | Activity (Rattus norvegicus [2]) | Activity (Rattus norvegicus [3]) |
| --- | --- | --- | --- | --- | --- | --- |
| – | – | – | CCc1ccc(-c2nc(-c3cc(C)c(OC[C@@H](O)CNC(=O)CO)c(C)c3)no2)s1 | 12% | -77% | -73% |
| 11 nM | 20 nM | – | CCCc1sc(-c2nc(-c3cc(C)c(OC[C@@H](O)CNC(=O)CO)c(CC)c3)no2)c2c1CC(C)(C)CC2 | – | – | – |
| 83 nM | 1.8 nM | – | CCc1cc(-c2noc(-c3sc(OC)c4c3CCC(C)(C)C4)n2)cc(C)c1OC[C@@H](O)CNC(=O)CO | – | – | – |
| 3830 nM | 20 nM | – | CCc1sc(C(=O)CCc2cc(C)c(OC[C@@H](O)CO)c(C)c2)c2c1CCCC2 | – | – | – |
| 126 nM | 0.4 nM | – | CCc1sc(C(=O)CCc2cc(C)c(OC[C@@H](O)CO)c(C)c2)c2c1CC(C)(C)CC2 | – | – | – |
| 25 nM | 0.4 nM | – | CCc1sc(C(=O)CCc2cc(C)c(OC[C@@H](O)CO)c(C)c2)c2c1CC(CC)(CC)CC2 | – | – | – |
| 819 nM | 1.1 nM | – | CCc1sc(C(=O)CCc2cc(C)c(OC[C@@H](O)CO)c(C)c2)c2c1CC1(CC2)CC1 | – | – | – |
| 62 nM | 0.4 nM | – | CCc1sc(C(=O)CCc2cc(C)c(OC[C@@H](O)CO)c(C)c2)c2c1CC1(CCCC1)CC2 | – | – | – |
| 172 nM | 0.9 nM | – | CCc1cc(-c2noc(-c3sc(CC)c4c3CCCC4)n2)cc(C)c1OC[C@@H](O)CNC(=O)CO | – | – | – |
| 1.2 nM | 6 nM | – | CCc1cc(-c2noc(-c3sc(CC)c4c3CCC(CC)(CC)C4)n2)cc(C)c1OC[C@@H](O)CNC(=O)CO | – | – | – |
| 24 nM | 1.1 nM | – | CCc1cc(-c2noc(-c3sc(CC)c4c3CCC3(CC3)C4)n2)cc(C)c1OC[C@@H](O)CNC(=O)CO | – | – | – |
| 11 nM | 4.7 nM | – | CCc1cc(-c2noc(-c3sc(CC)c4c3CCC3(CCCC3)C4)n2)cc(C)c1OC[C@@H](O)CNC(=O)CO | – | – | – |
| > 10000 nM | 21 nM | – | Cc1cc(CCC(=O)c2sc(C)c3c2CCC(C)(C)C3)cc(C)c1CCC(=O)O | – | – | – |
| 5270 nM | 4.8 nM | 100 | CCc1cc(CCC(=O)c2scc3c2CCC(C)(C)C3)cc(C)c1OC[C@@H](O)CNC(=O)CO | – | – | – |
| 25 nM | 1.3 nM | – | CCCc1sc(C(=O)CCc2cc(C)c(OC[C@@H](O)CNC(=O)CO)c(CC)c2)c2c1CC(C)(C)CC2 | – | – | – |
| > 10000 nM | 21 nM | – | Cc1cc(CCC(=O)c2sc(C)c3c2CCC(C)(C)C3)cc(C)c1O | – | – | – |
| 4450 nM | 19 nM | – | Cc1cc(CCC(=O)c2sc(C)c3c2CCC(C)(C)C3)cc(C)c1OCCO | – | – | – |
| 4450 nM | 71 nM | – | Cc1cc(CCC(=O)c2sc(C)c3c2CCC(C)(C)C3)cc(C)c1OCCCO | – | – | – |
| 1400 nM | 2.6 nM | 100 | Cc1cc(CCC(=O)c2sc(C)c3c2CCC(C)(C)C3)cc(C)c1OC[C@@H](O)CO | – | – | – |
| 1100 nM | 3.4 nM | 100 | Cc1cc(CCC(=O)c2sc(C)c3c2CCC(C)(C)C3)cc(C)c1OC[C@H](O)CO | – | – | – |
| 8560 nM | 6.1 nM | – | Cc1cc(CCC(=O)c2sc(C)c3c2CCC(C)(C)C3)cc(C)c1OCCN | – | – | – |
| > 10000 nM | 11 nM | – | Cc1cc(CCC(=O)c2sc(C)c3c2CCC(C)(C)C3)cc(C)c1OCCNCCO | – | – | – |

| EC50 [4] | EC50 [5] | Ratio EC50 (Homo sapiens) | Structure (SMILES) | % change in blood lymphocyte count from predose (Rattus norvegicus [1]) | Activity (Rattus norvegicus [2]) | Activity (Rattus norvegicus [3]) |
| --- | --- | --- | --- | --- | --- | --- |
| > 10000 nM | 48 nM | – | Cc1cc(CCC(=O)c2sc(C)c3c2CCC(C)(C)C3)cc(C)c1OCCCNCCO | – | – | – |
| 599 nM | 1.6 nM | – | CCc1sc(C(=O)CCc2cc(C)c(OCC(O)CO)c(C)c2)c2c1CC(C)CC2 (mixture of isomers) | – | – | – |
| > 10000 nM | 860 nM | – | CCc1sc(C(=O)CCc2cc(C)c(OCC(O)CO)c(C)c2)c2c1C[C@@H](O)CC2 (mixture of isomers) | – | – | – |
| > 10000 nM | 79 nM | – | CCc1sc(C(=O)CCc2cc(C)c(OCC(O)CO)c(C)c2)c2c1C[C@@](C)(O)CC2 (mixture of isomers) | – | – | – |
| > 10000 nM | 1600 nM | – | CCc1sc(C(=O)CCc2cc(C)c(OCC(O)CO)c(C)c2)c2c1C[C@@H](N(C)C)CC2 (mixture of isomers) | – | – | – |
| 5270 nM | 2.7 nM | – | Cc1cc(CCC(=O)c2sc(C)c(CC(C)C)c2C)cc(C)c1OCC(O)CNC(=O)CO (racemic) | – | – | – |
| 590 nM | 7.7 nM | – | Cc1cc(CCC(=O)c2ccc(CC(C)C)s2)cc(C)c1OCC(O)CNC(=O)CO (racemic) | – | – | – |
| 172 nM | 6.6 nM | – | CCc1c(-c2nc(-c3cc(C)c(OCC(O)CNC(=O)CO)c(C)c3)no2)sc(C)c1CC(C)C (racemic) | -25% | -40% | -30% |
| 74 nM | 0.5 nM | – | Cc1cc(-c2noc(-c3sc(C)c(CC(C)C)c3C)n2)cc(C)c1OCC(O)CNC(=O)CO (racemic) | -93% | -86% | -78% |
| 236 nM | 1.5 nM | – | Cc1cc(-c2noc(-c3cc(CC(C)C)c(C)s3)n2)cc(C)c1OCC(O)CNC(=O)CO (racemic) | -91% | -78% | -77% |
| 1250 nM | 4.7 nM | – | CCCCc1ccc(-c2nc(-c3cc(C)c(OCC(O)CNC(=O)CO)c(C)c3)no2)s1 (racemic) | 18% | -52% | -66% |
| 1150 nM | 0.9 nM | – | CCCc1ccc(-c2nc(-c3cc(C)c(OCC(O)CNC(=O)CO)c(C)c3)no2)s1 (racemic) | 31% | -59% | -65% |
| 392 nM | 0.5 nM | – | Cc1cc(CCC(=O)c2sc(C)c3c2CCC(C)(C)C3)cc(C)c1OCC(O)CNC(=O)CO (racemic) | – | – | – |
| 569 nM | 1.2 nM | – | Cc1cc(CCC(=O)c2sc(C)c3c2CCC(C)(C)C3)cc(C)c1OCC(O)CNCCC(=O)O (racemic) | – | – | – |
| 1760 nM | 4.3 nM | – | Cc1cc(CCC(=O)c2sc(C)c3c2CCC(C)(C)C3)cc(C)c1OCC(O)CN1CC(C(=O)O)C1 (racemic) | – | – | – |
| 4420 nM | 1.2 nM | – | CCc1cc(CCC(=O)c2sc(C)c3c2CCC(C)(C)C3)cc(C)c1OCC(O)CNC(=O)CO (racemic) | – | – | – |
| 242 nM | 1.3 nM | – | CCc1cc(CCC(=O)c2sc(C(F)(F)F)c3c2CCC(C)(C)C3)cc(C)c1OCC(O)CNC(=O)CO (racemic) | – | – | – |
| 3910 nM | 1.3 nM | – | CCc1cc(CCC(=O)c2sc(OC)c3c2CCC(C)(C)C3)cc(C)c1OCC(O)CNC(=O)CO (racemic) | – | – | – |
| 314 nM | 1.7 nM | 100 | CCc1cc(-c2noc(-c3scc4c3CCC(C)(C)C4)n2)cc(C)c1OCC(O)CNC(=O)CO (racemic) | – | – | – |
| 122 nM | 1.5 nM | – | CCc1cc(-c2noc(-c3sc(C)c4c3CCC(C)(C)C4)n2)cc(C)c1OCC(O)CNC(=O)CO (racemic) | – | – | – |
| > 10000 nM | 7 nM | – | Cc1cc(CCC(=O)c2sc(C)c3c2CCC(C)(C)C3)cc(C)c1OCC(O)CN (racemic) | – | – | – |
| > 10000 nM | 14 nM | – | Cc1cc(CCC(=O)c2sc(C)c3c2CCC(C)(C)C3)cc(C)c1OCC(O)CNCCO (racemic) | – | – | – |
